Measured values: ChEMBL document CHEMBL2177094, “Structure dependence of long-chain [18F]fluorothia fatty acids as myocardial fatty acid oxidation probes” (J Med Chem, 2012)

Experiments:
Bone = experiment: Drug uptake in overnight fasted Sprague-Dawley rat bone at 0.7 to 1.4 MBq, iv at 120 mins; type: ADME, organism-based, Bone element; conditions: in vivo, 2 h
Method in brief: (§1)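 Overnight-fasted female Sprague-Dawley rats under isoflurane received the [18F] tracer in 0.5–1.0% BSA/saline by tail vein. POCA group: 30 mg/kg i.p. 2 h before tracer. Tissues were excised at 30 or 120 min, weighed and gamma-counted with decay correction. Uptake = % dose kg/g, i.e. CPM tissue × body wt (kg) × 100 / (tissue wt (g) × CPM dose). n = 5–6.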

Muscle tissue [1] = experiment: Biodistribution in overnight fasted Sprague-Dawley rat muscle organic fraction at 0.7 to 1.4 MBq, iv at 30 mins by Folch-type extraction method; type: ADME, organism-based; conditions: in vivo, 0.5 h
Method in brief: (§2)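 Female Sprague-Dawley rats, fasted overnight, under isoflurane (3.5% induction, 1.5% maintenance). [18F] tracer in 0.5–1.0% BSA/saline was given by tail vein. POCA group: 30 mg/kg i.p. 120 min before tracer. About 0.5 g tissue was homogenized and sonicated in chloroform/methanol (2:1) at 0 °C, then 40% urea and 5% H2SO4 were added and spun 10 min at 1,800 g. Aqueous, organic and pellet fractions were counted as % of total.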

Heart [2] = experiment: Drug uptake in overnight fasted Sprague-Dawley rat heart at 0.7 to 1.4 MBq, iv preincubated with POCA for 2 hrs before compound administration measured at 120 mins post treatment; type: ADME, organism-based; conditions: in vivo
Method in brief: (§3)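 Female rats fasted overnight, under isoflurane (3.5% induction, 1.5% maintenance). 18F-labelled tracer formulated in 0.5–1.0% BSA/saline, injected via tail vein. Tissues harvested at 30 or 120 min, weighed, gamma-counted, decay-corrected. Uptake expressed as % dose kg/g, i.e. tissue CPM × body wt (kg) × 100 / (tissue wt (g) × dose CPM). POCA groups received 30 mg/kg i.p. 2 h before tracer. n = 5–6.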

Heart [3] = experiment: Drug uptake in overnight fasted Sprague-Dawley rat heart at 0.7 to 1.4 MBq, iv preincubated with POCA for 2 hrs before compound administration measured at 30 mins post treatment; type: ADME, organism-based; conditions: in vivo, 0.5 h; method in brief: as §3
Liver [4] = experiment: Biodistribution in overnight fasted Sprague-Dawley rat liver organic fraction at 0.7 to 1.4 MBq, iv preincubated with POCA for 2 hrs before compound administration measured at 120 mins post treatment by Folch-type extraction method; type: ADME, organism-based; conditions: in vivo; method in brief: as §2
Lung [5] = experiment: Drug uptake in overnight fasted Sprague-Dawley rat lung at 0.7 to 1.4 MBq, iv preincubated with POCA for 2 hrs before compound administration measured at 30 mins post treatment; type: ADME, organism-based; conditions: in vivo, 0.5 h; method in brief: as §3
Brain = experiment: Drug uptake in overnight fasted Sprague-Dawley rat brain at 0.7 to 1.4 MBq, iv at 120 mins; type: ADME, organism-based; conditions: in vivo, 2 h; method in brief: as §1
Heart [6] = experiment: Drug uptake in overnight fasted Sprague-Dawley rat heart at 0.7 to 1.4 MBq, iv at 120 mins; type: ADME, organism-based; conditions: in vivo, 2 h; method in brief: as §1
Lung [7] = experiment: Drug uptake in overnight fasted Sprague-Dawley rat lung at 0.7 to 1.4 MBq, iv preincubated with POCA for 2 hrs before compound administration measured at 120 mins post treatment; type: ADME, organism-based; conditions: in vivo; method in brief: as §3
Heart [8] = experiment: Drug uptake in overnight fasted Sprague-Dawley rat heart at 0.7 to 1.4 MBq, iv at 30 mins; type: ADME, organism-based; conditions: in vivo, 0.5 h; method in brief: as §3
Heart [9] = experiment: Metabolic stability in overnight fasted Sprague-Dawley rat heart at 9 to 11 MBq, iv measured at 55 to 115 mins by microPET analysis; type: ADME, organism-based; conditions: in vivo
Heart [10] = experiment: Biodistribution in overnight fasted Sprague-Dawley rat heart aqueous fraction at 0.7 to 1.4 MBq, iv at 120 mins by Folch-type extraction method; type: ADME, organism-based; conditions: in vivo, 2 h; method in brief: as §2
Blood = experiment: Drug uptake in overnight fasted Sprague-Dawley rat blood at 0.7 to 1.4 MBq, iv at 120 mins; type: ADME, organism-based; conditions: in vivo, 2 h; method in brief: as §1
Liver [11] = experiment: Biodistribution in overnight fasted Sprague-Dawley rat liver aqueous fraction at 0.7 to 1.4 MBq, iv at 30 mins by Folch-type extraction method; type: ADME, organism-based; conditions: in vivo, 0.5 h; method in brief: as §2
Muscle tissue [12] = experiment: Ratio of drug uptake in overnight fasted Sprague-Dawley rat muscle at 0.7 to 1.4 MBq, iv preincubated with POCA for 2 hrs before compound administration measured at 120 mins post treatment to drug uptake in overnight fasted Sprague-Dawley rat muscle at 0.7 to 1.4 MBq, iv at 120 mins; type: ADME, organism-based; conditions: in vivo
Method in brief: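 Ratio of skeletal muscle uptake (% dose kg/g) 120 min after tail-vein tracer in rats given POCA 30 mg/kg i.p. 2 h beforehand to that in fasted control rats. Radioactivity was decay-corrected and normalized to tissue and body weight.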

Heart [13] = experiment: Ratio of drug uptake in overnight fasted Sprague-Dawley rat heart at 0.7 to 1.4 MBq, iv at 30 mins to drug uptake in overnight fasted Sprague-Dawley rat heart at 0.7 to 1.4 MBq, iv preincubated with POCA for 2 hrs before compound administration measured at 30 mins post treatment; type: ADME, organism-based; conditions: in vivo, 0.5 h
Method in brief: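 Ratio of heart uptake (% dose kg/g) 30 min after tail-vein tracer in fasted control rats to that in rats given POCA 30 mg/kg i.p. 2 h before tracer. Tissue radioactivity was decay-corrected and weight-normalized.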

Drug uptake (Bone) [%IDKg/g] | Drug uptake (Muscle tissue [1]) [%] | Drug uptake (Heart [2]) [%IDKg/g] | Drug uptake (Heart [3]) [%IDKg/g] | Drug uptake (Liver [4]) [%] | Drug uptake (Lung [5]) [%IDKg/g] | Drug uptake (Brain) [%IDKg/g] | Drug uptake (Heart [6]) [%IDKg/g] | Drug uptake (Lung [7]) [%IDKg/g] | Drug uptake (Heart [8]) [%IDKg/g] | Stability (Heart [9]) | Drug uptake (Heart [10]) [%] | Drug uptake (Blood) [%IDKg/g] | Drug uptake (Liver [11]) [%] | Ratio (Muscle tissue [12]) | Ratio (Heart [13]) | SMILES
0.461 | 21.75 | 0.076 | 0.1155 | 68.06 | 0.0458 | 0.0215 | 0.8164 | 0.0179 | 0.7028 | Stable | 1.86 | 0.0185 | 8.43 |  |  | O=C(O)CCSCCCC/C=C\CCCCCCCC[18F]
0.2467 | 44.55 | 0.2288 | 0.3331 | 64.78 | 0.1163 | 0.022 | 0.2815 | 0.0536 | 0.4413 |  | 4.03 | 0.0241 | 9.65 | 2.2 |  | O=C(O)CCCCSCCCCCCCCCCCC[18F]
0.3143 | 33.56 | 0.1042 | 0.0792 | 50 | 0.0676 | 0.0154 | 0.1069 | 0.0472 | 0.589 |  | 4.17 | 0.0105 | 13.52 | 2.7 |  | O=C(O)CCSCCCCCCCCCCCC[18F]
0.2934 | 38.77 | 0.1025 | 0.1814 | 67.69 | 0.0998 | 0.0143 | 0.2144 | 0.0244 | 0.314 |  | 2.39 | 0.0098 | 15.36 |  | 1.7 | O=C(O)CCSCCCCCCCCCCCCCC[18F]
